Most compounds without a hit are left out; they make up all but 3.1% or so of the library.
HSF-1 act: increases HSF-1 driven luciferase reporter signal; 300,000 compounds, 1.7% hits; NIH3T3-HGL HSF-1 luciferase reporter, MG132, 8 h; 100% = twice DMSO control signal; activation, % at 9 µM;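 active = mean replicate activation of at least 50% with a set share of replicates each reaching 50%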;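 also: 0% = median of the neutral control wells and 100% = twice that signal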
HSF1 inh: HSF1 inhibition; NIH3T3-HGL HSE-luciferase, MG132-induced, luminescence 8 h; active compounds read low; activity change, negative = inhibition, % at 7.5 µM (by protocol); 300,000 compounds, 0.77% hits; AID 2098;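 active = more than half of replicate wells show activity change below -50%, luminescence cut by over half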;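 also: luciferase reports HSF-1 transcriptional activity via heat shock element; 0% = median of DMSO wells and -100% = zero luminescence signal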
HSP90 refold inh: inhibitors of HSP90 luciferase refolding in rabbit reticulocyte lysate | inhibition, % at 5.6 µM | luciferase refolding luminescence, 3 h | 290,000 compounds, 0.91% hits;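 active = inhibition above the screen-wide mean plus 3 SD, computed separately per campaign, cut at about 16% in these data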;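 also: 0% = DMSO wells and 100% = 60 µM geldanamycin wells; inhibitors lower the luminescence because luciferase stays unfolded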
Hsp70 act: Hsp70 transcriptional activation, primary screen. HeLa Hsp70 promoter luciferase reporter, luminescence; scaled: vehicle 0, proteasome-inhibitor control 100%. activation, % at 10 µM. 200,000 compounds, 0.04% hits;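 active = activation above the mean across all tested compounds plus 3 SD, cutoff set per campaign, cut at about 5.5% in these data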;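 also: 100% = MG132 at 30 µM as the positive control and 0% = DMSO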
Tb hexokinase: blocks Trypanosoma brucei hexokinase 1 activity; recombinant TbHK1, G6PDH-coupled NADH A340; inhibition, % at 10 µM; 220,000 compounds, 0.11% hits; AID 1430;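 active = inhibition of 50% or more in the single-dose primary screen; inactive = inhibition below 50%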
HKDC1 inh: HKDC1 (human) hexokinase inhibition | Q2TB90 | recombinant HKDC1, G6PDH/diaphorase resazurin coupled fluorescence | inhibition, % at 20 µM | 340,000 compounds, 0.16% hits;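 active = inhibition above about 35% when tested at 20 µM, limit read from the data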;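 also: plate controls were DMSO wells with enzyme for no effect and DMSO wells lacking enzyme for full effect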
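Assay system: recombinant HKDC1 hexokinase; detection: coupled resazurin fluorescence, excitation 525 nm, emission 613 nm; benchmarks: DMSO-plus-enzyme-mix negative control, buffer-substituted positive control; compound dosing: single 20 µM dose; schedule: 90 min at room temperature in dark; also added: glucose plus 1 mM ATP as hexokinase substrates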
HSP90 confirm: HSP90 inhibition, confirmation assay; rabbit reticulocyte lysate, luciferase refolding luminescence, 3 h; shares compounds with HSP90 refold inh; 2,300 compounds, 64% hits; inhibition, % at 5.9 µM; in the data active = inhibition above about 18%;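 also: 0% = vehicle wells and 100% = reference inhibitor wells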
FLuc counter: blocks native firefly luciferase in HSP90 counter-screen | 2,300 compounds, 48% hits | purified native firefly luciferase, luminescence | AID 1847 | shares compounds with HSP90 refold inh | inhibition, % at 5.9 µM;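 active = inhibition above the mean inhibition of all tested sample wells plus 3 SD, cut at about 10% in these data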;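 also: 0% = DMSO with luciferase and 100% = wells lacking luciferase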
Target sequence (P08659 whole entry, looked up): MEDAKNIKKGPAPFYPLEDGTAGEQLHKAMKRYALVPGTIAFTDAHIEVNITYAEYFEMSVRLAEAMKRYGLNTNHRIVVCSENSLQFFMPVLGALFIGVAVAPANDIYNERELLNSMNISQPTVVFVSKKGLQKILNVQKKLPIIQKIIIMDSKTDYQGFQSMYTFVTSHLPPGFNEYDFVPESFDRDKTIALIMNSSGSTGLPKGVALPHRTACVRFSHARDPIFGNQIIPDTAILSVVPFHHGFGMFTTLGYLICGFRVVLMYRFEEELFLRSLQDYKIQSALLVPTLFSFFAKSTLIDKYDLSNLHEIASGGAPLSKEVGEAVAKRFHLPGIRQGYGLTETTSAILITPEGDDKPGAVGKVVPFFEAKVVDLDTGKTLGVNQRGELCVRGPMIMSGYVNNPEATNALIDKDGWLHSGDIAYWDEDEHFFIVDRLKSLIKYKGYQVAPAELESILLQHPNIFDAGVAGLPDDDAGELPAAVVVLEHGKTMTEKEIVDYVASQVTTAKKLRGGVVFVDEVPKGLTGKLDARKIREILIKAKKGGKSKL
Numbers without * were called inactive; · = no result shown; ! = repeats disagree.

SMILES | HSF-1 act | HSF1 inh | HSP90 refold inh | Hsp70 act | Tb hexokinase | HKDC1 inh | HSP90 confirm | FLuc counter
CCOc1c(Cl)cc(C(=O)Nc2cccc(C(=O)O)c2)cc1Cl | 41.5 | 18.3 | 30.2* | -0.3 | 0.0 | -7.3 | 47.4* | 9.8*
Cc1cc(NC(=O)c2cccc(COc3ccc(Br)cc3)c2)no1 | -0.4 | -1.7 | 21.0* | -0.2 | 2.7 | -3.6 | 64.1* | 52.6*
COc1cccc(NC(=O)N2CCc3ccccc3C2)c1 | 6.7 | 11.6 | 21.0* | · | · | 3.1 | 3.2 | -14.6
COc1ccccc1N1C(=O)S/C(=C\c2ccc(C)s2)C1=O | 12.1 | 11.0 | 0.1 | · | · | -6.9 | · | ·
CCOc1ccc(OCc2ccc(C(=O)Nc3cccnc3)o2)cc1 | 22.4 | 9.2 | 27.9* | -0.1 | -0.8 | 2.5 | 31.6* | -22.5
COc1ccccc1NC(=O)C(C)OC(=O)C1CCC(C(C)(C)C)CC1 (configuration not stated) | 14.2 | 4.8 | · | · | · | 6.8 | · | ·
Cc1nc(Nc2cc(F)ccc2C)c2nnn(Cc3ccccc3)c2n1 | -3.4 | 4.0 | 2.7 | · | · | 1.4 | · | ·
COc1cc(C(=O)N2CCN(C(=O)c3cc(-c4ccccc4)n[nH]3)CC2)cc(OC)c1OC | -5.6 | 1.1 | 3.0 | · | · | -5.3 | · | ·
COc1ccc(-c2nsc3c(N4CCCCC4C)ncnc23)cc1 (configuration not stated) | -95.8 | -94.5* | 77.8* | -0.6 | -16.2 | 8.7 | 83.3* | 79.9*
COc1ccc(C(=O)CN2C(=O)c3ccccc3S2(=O)=O)cc1Br | 1.3 | -4.1 | 5.2 | · | · | -3.8 | · | ·
COc1ccc(C2(C)CC(C)(C)Nc3ccccc32)cc1 (configuration not stated) | -16.6 | 0.2 | -0.5 | · | · | 6.5 | · | ·
Cc1ccc(-n2nc3c(c2NC(=O)c2ccc(F)c(F)c2)CS(=O)(=O)C3)cc1 | -3.9 | -6.6 | 2.3 | · | · | -3.6 | · | ·
Cc1c[n+]([O-])cc(C)c1[N+](=O)[O-] | · | · | · | · | · | -8.6 | · | ·
COc1cccc(NC(=O)CN(C)C(=O)CSc2ncnc3sc(C)c(C)c23)c1 | -5.6 | -7.2 | · | · | · | 0.6 | · | ·
Cc1ccc(C)c(C(=O)COC(=O)c2n[nH]c3ccccc23)c1 | · | · | · | · | · | -0.7 | · | ·
Cc1c(O)ccc(/C=N/Nc2ncccc2[N+](=O)[O-])c1O | 54.9* | 35.9 | 21.4* | · | · | -14.8 | 28.5* | 28.0*
COc1ccc(-c2nsc3c(N4CCCCC4)ncnc23)cc1 | -83.0 | -80.1* | 61.4* | -0.5 | 3.9 | 5.3 | 82.0* | 62.6*
Cc1c(C)c2ccc(OCC(=O)Nc3nccs3)cc2oc1=O | 5.5 | 3.0 | 57.8* | · | · | -4.3 | 73.5* | 55.5*
CC(NC(=O)COC(=O)c1ccc[nH]c1=O)c1ccccc1 (configuration not stated) | · | · | · | · | · | -5.0 | · | ·
Cc1c(OCc2ccc(C(=O)O)o2)ccc2c3c(c(=O)oc12)CCC3 | -2.1 | -9.1 | 49.6* | -0.4 | -13.3 | 0.4 | 62.7* | 13.4*
O=C(Oc1ccc[nH]c1=O)c1cc([N+](=O)[O-])cc([N+](=O)[O-])c1 | -7.0 | -9.6 | 13.1 | · | 1.9 | 8.2 | 4.9 | 1.9
CCOC(CNC(=O)c1cc(C)nn1-c1ccccc1)OCC | 1.6 | 1.5 | 1.2 | 0.1 | -6.5 | -9.0 | · | ·
Cn1c(CSc2nc3ccccc3s2)n[nH]c1=S | -9.5 | -4.1 | 0.4 | -0.2 | -8.0 | -5.0 | · | ·
CC1=C(C(=O)OCC(C)C)C(c2ccsc2)NC(=O)N1 (configuration not stated) | 11.4 | 10.0 | 23.9* | -0.3 | 8.0 | 2.6 | 1.6 | -4.9
Cc1nc(NC(=O)c2cc3ccccc3o2)sc1C | 15.9 | 11.8 | 39.9* | · | · | 7.6 | 53.6* | 47.3*
C[C@H]1COC(=O)[C@@H](NC(=O)OCC2c3ccccc3-c3ccccc32)C/C=C\C[C@H](CC(=O)NCCO)C(=O)N1 | · | · | · | · | · | 1.8 | · | ·
CC(=O)Nc1ccc(OS(=O)(=O)c2ccc([N+](=O)[O-])cc2)cc1 | 4.4 | 12.2 | 54.6* | -0.3 | -1.9 | -9.3 | 75.7* | -4.5
O=C(Nc1ccc(F)cc1F)c1ccc2c(c1)OCCO2 | 25.1 | 17.7 | 23.1* | · | · | 6.6 | 32.0* | 11.7*

Screening results as filed in PubChem.
